Measurements: ChEMBL document CHEMBL5338787, “Discovery of Novel Bruton's Tyrosine Kinase PROTACs with Enhanced Selectivity and Cellular Efficacy” (J Med Chem, 2023)
Active and inactive are the calls of the source. No cut-off for these calls is given here.

Columns and labels:
[1] = target: T1, Protein cereblon/Tyrosine-protein kinase BTK (Homo sapiens, UniProt Q06187+Q96SW2); assay: PROTAC activity at BTK/CRBN protein protein interaction in human Ramos cell assessed as degradation of BTK preincubated with neddylation inhibitor MLN-4924 for 2 hrs followed by compound addition at 111 nM for 4 hrs measured by Western blot analysis; assay type: cell-based
Method in brief: (§1)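 Ramos cells were pre-treated for 2 h with bortezomib (proteasome inhibitor) or MLN-4924 (NEDD8-activating enzyme inhibitor), then given 111 nM degrader for 4 h. BTK level was assessed by western blot.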
Target sequence in this assay (Q06187 2-659 limits assumed): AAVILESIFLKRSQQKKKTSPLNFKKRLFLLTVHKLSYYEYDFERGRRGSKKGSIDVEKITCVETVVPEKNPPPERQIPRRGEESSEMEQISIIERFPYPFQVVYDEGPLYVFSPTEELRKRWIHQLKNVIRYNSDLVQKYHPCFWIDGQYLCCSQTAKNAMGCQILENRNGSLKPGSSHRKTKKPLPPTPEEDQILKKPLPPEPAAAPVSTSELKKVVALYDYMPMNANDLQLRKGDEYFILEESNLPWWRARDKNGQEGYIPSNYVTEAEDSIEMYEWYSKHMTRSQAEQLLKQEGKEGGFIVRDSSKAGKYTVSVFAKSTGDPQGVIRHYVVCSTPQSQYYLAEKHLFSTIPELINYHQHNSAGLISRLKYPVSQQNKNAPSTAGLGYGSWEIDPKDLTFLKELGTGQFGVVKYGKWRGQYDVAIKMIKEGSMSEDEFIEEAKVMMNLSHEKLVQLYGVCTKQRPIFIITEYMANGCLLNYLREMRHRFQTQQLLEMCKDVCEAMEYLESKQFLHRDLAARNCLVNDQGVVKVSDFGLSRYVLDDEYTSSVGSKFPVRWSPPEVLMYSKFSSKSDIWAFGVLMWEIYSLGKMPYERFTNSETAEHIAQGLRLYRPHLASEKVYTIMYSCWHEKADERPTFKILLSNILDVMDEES
Target sequence in this assay (Q96SW2 whole entry partner): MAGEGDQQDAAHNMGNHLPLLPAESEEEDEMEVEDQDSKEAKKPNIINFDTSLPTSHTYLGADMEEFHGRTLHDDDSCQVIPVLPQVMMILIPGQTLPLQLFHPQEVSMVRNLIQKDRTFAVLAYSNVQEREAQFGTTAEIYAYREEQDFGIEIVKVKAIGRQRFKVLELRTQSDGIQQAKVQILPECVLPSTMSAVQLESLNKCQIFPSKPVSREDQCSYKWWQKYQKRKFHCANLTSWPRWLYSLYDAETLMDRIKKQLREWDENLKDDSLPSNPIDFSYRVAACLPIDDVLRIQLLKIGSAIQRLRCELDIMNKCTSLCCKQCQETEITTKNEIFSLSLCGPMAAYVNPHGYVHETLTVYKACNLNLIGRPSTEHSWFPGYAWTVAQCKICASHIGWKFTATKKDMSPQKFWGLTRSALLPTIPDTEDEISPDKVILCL

TMD8 [2] = assay: Induction of apoptosis in human TMD8 cells assessed as decrease in caspase 3 level measured after 48 hrs by Western blot analysis; assay type: functional, cell-based; settings: dose 0.15-3000 nM
Method in brief: (§2)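 TMD8 or Mino cells (2 × 10^6 per well) exposed 48 h to 3000–0.15 nM (3-fold dilution) or 1% DMSO. Lysates BCA-normalised, 8–30 μg per lane on 4–20% Tris-glycine gels, transferred to nitrocellulose, probed with antibodies, HRP chemiluminescence detection and densitometry. Representative of two independent experiments.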

[3] = target: T1, Protein cereblon/Tyrosine-protein kinase BTK; assay: PROTAC activity at BTK/CRBN protein protein interaction in human Ramos cell assessed as degradation of BTK incubated for 17 hrs measured by Western blot analysis; assay type: cell-based
Method in brief: (§3)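 Ramos or JeKo-1 cells (2 × 10^6 per well) were exposed for 17 h to 3000–0.15 nM PROTAC in 3-fold steps. Cells were lysed and analysed by western blot, with BTK normalised to β-actin. DC50 and Dmax come from the dose-response; DC50 is the mean ± SD of two independent experiments.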
Target sequence in this assay (Q06187 whole entry): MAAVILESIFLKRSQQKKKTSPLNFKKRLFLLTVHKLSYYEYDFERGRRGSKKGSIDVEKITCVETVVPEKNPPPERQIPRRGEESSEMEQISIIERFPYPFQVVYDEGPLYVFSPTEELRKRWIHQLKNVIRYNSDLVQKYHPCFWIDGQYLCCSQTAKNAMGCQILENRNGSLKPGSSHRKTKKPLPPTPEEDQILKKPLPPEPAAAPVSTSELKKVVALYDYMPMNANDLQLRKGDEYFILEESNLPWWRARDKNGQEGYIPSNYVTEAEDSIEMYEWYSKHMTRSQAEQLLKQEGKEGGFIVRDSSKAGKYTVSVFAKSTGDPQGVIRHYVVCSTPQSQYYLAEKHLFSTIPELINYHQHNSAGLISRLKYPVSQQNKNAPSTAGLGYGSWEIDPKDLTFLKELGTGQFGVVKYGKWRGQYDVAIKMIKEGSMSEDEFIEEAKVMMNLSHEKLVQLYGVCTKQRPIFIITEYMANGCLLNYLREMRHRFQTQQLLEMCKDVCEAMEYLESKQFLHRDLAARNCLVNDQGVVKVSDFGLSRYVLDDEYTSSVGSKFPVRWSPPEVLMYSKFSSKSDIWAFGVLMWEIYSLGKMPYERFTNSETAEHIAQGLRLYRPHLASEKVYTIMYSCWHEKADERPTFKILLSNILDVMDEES
Target sequence in this assay (Q96SW2 whole entry): as the sequence (Q96SW2 whole entry partner) above

[4] = target: T1, Protein cereblon/Tyrosine-protein kinase BTK; assay: PROTAC activity at BTK/CRBN protein protein interaction in human Ramos cell assessed as Hook effect incubated at >333 nM for 17 hrs measured by Western blot analysis; assay type: cell-based; method in brief: as §3
Target sequence in this assay (Q06187 2-659 limits assumed): as the sequence (Q06187 2-659 limits assumed) above
Target sequence in this assay (Q96SW2 whole entry partner): as the sequence (Q96SW2 whole entry partner) above

TMD8 [5] = assay: Induction of apoptosis in human TMD8 cells measured after 48 hrs by Annexin-V/propidium iodide staining based flow cytometric analysis; assay type: functional, cell-based; settings: dose 0.15-3000 nM
Method in brief: (§4)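 Cells plated at 2 × 10^6 per well and treated 48 h at 3,000–0.15 nM (3-fold dilutions) or 1% DMSO. Harvested, washed in cold PBS, stained with Annexin V Alexa Fluor 488/propidium iodide, analysed by flow cytometry for % live, apoptotic and necrotic cells. Mean of two independent experiments.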

TMD8 [6] = assay: Induction of apoptosis in human TMD8 cells assessed as increase in cleaved caspase 3 level measured after 48 hrs by Western blot analysis; assay type: functional, cell-based; settings: dose 0.15-3000 nM; method in brief: as §2
Protein cereblon = Protein cereblon (Homo sapiens, UniProt Q96SW2); assay: Inhibition of CRBN in HEK293 cells using NanoGlo substrate incubated for 2 hrs by NanoBRET assay; assay type: cell-based
[7] = target: T2, Tyrosine-protein kinase BTK (Homo sapiens, UniProt Q06187); assay: Inhibition of BTK in HEK293 cells using NanoGlo substrate incubated for 2 hrs by NanoBRET assay; assay type: cell-based
T2 sequence (Q06187 whole entry): as the sequence (Q06187 whole entry) above

[8] = target: T1, Protein cereblon/Tyrosine-protein kinase BTK; assay: PROTAC activity at BTK/CRBN protein protein interaction in human JeKo-1 cell assessed as degradation of BTK incubated for 17 hrs measured by Western blot analysis relative to control; assay type: cell-based; method in brief: as §3
Target sequence in this assay (Q06187 2-659 limits assumed): as the sequence (Q06187 2-659 limits assumed) above
Target sequence in this assay (Q96SW2 whole entry partner): as the sequence (Q96SW2 whole entry partner) above

[9] = target: T1, Protein cereblon/Tyrosine-protein kinase BTK; assay: PROTAC activity at BTK/CRBN protein protein interaction in human Ramos cell assessed as degradation of BTK incubated for 17 hrs measured by Western blot analysis relative to control; assay type: cell-based; method in brief: as §3
Target sequence in this assay (Q06187 2-659 limits assumed): as the sequence (Q06187 2-659 limits assumed) above
Target sequence in this assay (Q96SW2 whole entry partner): as the sequence (Q96SW2 whole entry partner) above

TMD8 [10] = assay: Induction of apoptosis in human TMD8 cells assessed as downregulation in Bcl-2 level measured at 0.15 to 3000 nM after 48 hrs by Western blot analysis; assay type: functional, cell-based; settings: dose 0.15-3000 nM; method in brief: as §2
MINO [11] = assay: Induction of apoptosis in human MINO cells assessed as increase in cleaved caspase 3 level measured after 48 hrs by Western blot analysis; assay type: functional, cell-based; settings: dose 0.15-3000 nM; method in brief: as §2
[12] = Cytotoxicity against human MINO cells incubated for 48 hrs by celltitre glo 2.0 assay; assay type: functional, cell-based
[13] = target: T1, Protein cereblon/Tyrosine-protein kinase BTK; assay: PROTAC activity at BTK/CRBN protein protein interaction in human Ramos cell assessed as degradation of BTK preincubated with proteasome inhibitor bortezomib for 2 hrs followed by compound addition at 111 nM for 4 hrs measured by Western blot analysis; assay type: cell-based; method in brief: as §1
Target sequence in this assay (Q06187 2-659 limits assumed): as the sequence (Q06187 2-659 limits assumed) above
Target sequence in this assay (Q96SW2 whole entry partner): as the sequence (Q96SW2 whole entry partner) above

[14] = target: T1, Protein cereblon/Tyrosine-protein kinase BTK; assay: PROTAC activity at BTK/CRBN protein protein interaction in human JeKo-1 cell assessed as Hook effect incubated at >333 nM for 17 hrs measured by Western blot analysis; assay type: cell-based; method in brief: as §3
Target sequence in this assay (Q06187 2-659 limits assumed): as the sequence (Q06187 2-659 limits assumed) above
Target sequence in this assay (Q96SW2 whole entry partner): as the sequence (Q96SW2 whole entry partner) above

TMD8 [15] = assay: Induction of apoptosis in human TMD8 cells at 333 nM for 48 hrs by Annexin-V/propidium iodide staining based flow cytometric analysis; assay type: functional, cell-based; method in brief: as §4
TMD8 [16] = assay: Induction of apoptosis in human TMD8 cells assessed as increase in cleaved PARP level measured after 48 hrs by Western blot analysis; assay type: functional, cell-based; settings: dose 0.15-3000 nM; method in brief: as §2
[17] = target: Non-receptor tyrosine-protein kinase TYK2 (Homo sapiens) (UniProt P29597); assay: Degradation of TYK2 in human TMD8 cells by measuring protein level at 111 nM for 6 hrs using label free proteomic analysis; assay type: cell-based
Method in brief: (§5)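 TMD8 cells (2 × 10^6) given 111 nM or DMSO for 6 h in duplicate. Lysed in 5% SDS/50 mM TEAB pH 8.5. 200 μg protein reduced (10 mM DTT, 55 °C, 30 min), alkylated (50 mM iodoacetamide), S-Trap processed, then LC-MS/MS. Label-free matched-peptide quantitation against DMSO, human UniProt; Benjamini–Hochberg-corrected p-values.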

[18] = target: Eukaryotic peptide chain release factor GTP-binding subunit ERF3A (Homo sapiens) (UniProt P15170); assay: Degradation of […] in human TMD8 cells by measuring protein level at 111 nM for 6 hrs using label free proteomic analysis; assay type: cell-based; method in brief: as §5
[19] = target: T1, Protein cereblon/Tyrosine-protein kinase BTK; assay: PROTAC activity at BTK/CRBN protein protein interaction in human JeKo-1 cell assessed as degradation of BTK incubated for 17 hrs measured by Western blot analysis; assay type: cell-based; method in brief: as §3
Target sequence in this assay (Q06187 whole entry): as the sequence (Q06187 whole entry) above
Target sequence in this assay (Q96SW2 whole entry): as the sequence (Q96SW2 whole entry partner) above

MINO [20] = assay: Induction of apoptosis in human MINO cells measured after 48 hrs by Annexin-V/propidium iodide staining based flow cytometric analysis; assay type: functional, cell-based; settings: dose 0.15-3000 nM; method in brief: as §4
[21] = target: T2, Tyrosine-protein kinase BTK; assay: Degradation of BTK in human TMD8 cells by measuring protein level at 111 nM for 6 hrs using label free proteomic analysis; assay type: cell-based; method in brief: as §5
[22] = target: Tyrosine-protein kinase Fes/Fps (Homo sapiens) (UniProt P07332); assay: Degradation of Fes/Fps in human TMD8 cells by measuring protein level at 111 nM for 6 hrs using label free proteomic analysis; assay type: cell-based; method in brief: as §5
Tyrosine-protein kinase Fes/Fps (Homo sapiens), sequence (P07332 whole entry): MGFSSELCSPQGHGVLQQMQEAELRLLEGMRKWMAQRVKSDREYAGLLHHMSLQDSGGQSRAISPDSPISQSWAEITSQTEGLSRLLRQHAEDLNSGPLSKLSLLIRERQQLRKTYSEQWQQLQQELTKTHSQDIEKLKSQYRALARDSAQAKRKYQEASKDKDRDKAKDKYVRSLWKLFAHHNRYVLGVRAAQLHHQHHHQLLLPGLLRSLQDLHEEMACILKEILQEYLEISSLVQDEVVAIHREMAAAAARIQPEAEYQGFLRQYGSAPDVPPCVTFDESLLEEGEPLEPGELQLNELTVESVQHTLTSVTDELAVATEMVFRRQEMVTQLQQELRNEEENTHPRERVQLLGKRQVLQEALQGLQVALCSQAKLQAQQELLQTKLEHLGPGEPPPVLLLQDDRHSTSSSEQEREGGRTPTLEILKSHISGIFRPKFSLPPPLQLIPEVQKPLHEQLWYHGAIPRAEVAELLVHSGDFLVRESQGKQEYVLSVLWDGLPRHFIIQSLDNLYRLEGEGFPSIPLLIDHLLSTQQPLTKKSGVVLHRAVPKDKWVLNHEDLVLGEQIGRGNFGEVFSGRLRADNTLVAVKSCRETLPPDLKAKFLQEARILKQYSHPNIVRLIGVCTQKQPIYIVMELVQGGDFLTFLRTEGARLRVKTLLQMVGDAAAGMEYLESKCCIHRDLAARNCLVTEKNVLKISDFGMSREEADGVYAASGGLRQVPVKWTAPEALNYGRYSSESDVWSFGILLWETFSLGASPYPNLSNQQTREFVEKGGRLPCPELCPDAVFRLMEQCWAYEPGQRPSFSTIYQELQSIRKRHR

[23] = target: T2, Tyrosine-protein kinase BTK; assay: Binding affinity to full length BTK (unknown origin) assessed as dissociation constant measured at 37 degree C by TR-FRET assay
[24] = target: Tyrosine-protein kinase SYK (Homo sapiens) (UniProt P43405); assay: Degradation of SYK in human TMD8 cells by measuring protein level at 111 nM for 6 hrs using label free proteomic analysis; assay type: cell-based; method in brief: as §5
[25] = target: DNA-binding protein Ikaros (Homo sapiens) (UniProt Q13422); assay: Degradation of IKZF1 in human TMD8 cells by measuring protein level at 111 nM for 6 hrs using label free proteomic analysis; assay type: cell-based; method in brief: as §5
DNA-binding protein Ikaros (Homo sapiens), sequence (Q13422 whole entry): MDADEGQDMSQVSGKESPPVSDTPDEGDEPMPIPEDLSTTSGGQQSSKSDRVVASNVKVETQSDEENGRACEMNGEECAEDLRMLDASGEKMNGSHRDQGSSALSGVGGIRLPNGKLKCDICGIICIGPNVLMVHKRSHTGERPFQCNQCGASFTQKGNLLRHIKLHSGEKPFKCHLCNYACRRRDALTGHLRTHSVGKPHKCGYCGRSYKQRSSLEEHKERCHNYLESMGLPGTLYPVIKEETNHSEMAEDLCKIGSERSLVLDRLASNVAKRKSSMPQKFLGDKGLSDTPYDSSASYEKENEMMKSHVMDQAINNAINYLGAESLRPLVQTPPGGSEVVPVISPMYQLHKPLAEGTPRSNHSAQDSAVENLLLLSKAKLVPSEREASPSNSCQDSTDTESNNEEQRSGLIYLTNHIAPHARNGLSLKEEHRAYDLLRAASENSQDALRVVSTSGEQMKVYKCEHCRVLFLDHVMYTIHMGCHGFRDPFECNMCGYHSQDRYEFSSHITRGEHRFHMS

TMD8 [26] = assay: Cytotoxicity against human TMD8 cells incubated for 48 hrs by celltitre glo 2.0 assay; assay type: functional, cell-based; settings: TMD8, 48 h
[27] = target: T1, Protein cereblon/Tyrosine-protein kinase BTK; assay: PROTAC activity at BTK/CRBN protein protein interaction in human Ramos cell assessed as degradation of BTK incubated at 111 nM for 17 hrs in presence of -iberdomide at 20 uM measured by Western blot analysis
MINO [28] = assay: Induction of apoptosis in human MINO cells assessed as decrease in caspase 3 level measured after 48 hrs by Western blot analysis; assay type: functional, cell-based; settings: dose 0.15-3000 nM; method in brief: as §2

SMILES	DC50 [3]	Emax [8]	Emax [9]	Activity [17]	Activity [18]	DC50 [19]	Activity [21]	Activity [22]	Activity [24]	Activity [25]	also measured
C[C@H]1CN(C(=O)CNc2cccc3c2C(=O)N(C2CCC(=O)NC2=O)C3=O)CCN1c1ccc(Nc2cc(-c3ccnc(N4CCn5c(cc6c5CC(C)(C)C6)C4=O)c3CO)cn(C)c2=O)nc1 (some centres undefined)	0.5 nM	95.7%	97.1%	inactive	inactive	0.6 nM	Active	inactive	inactive	Active	Activity [1]: inactive; Activity (TMD8 [2]): Active; Activity [4]: Active; Activity (TMD8 [5]): Dose-Dependent Effect; Activity (TMD8 [6]): Active; IC50 (Protein cereblon): 107 nM; IC50 [7]: 97 nM; Activity (TMD8 [10]): Active; Activity (MINO [11]): Active; IC50 [12]: 2.2 nM; Activity [13]: inactive; Activity [14]: Active; Activity (TMD8 [15]): Active; Activity (TMD8 [16]): Active; Activity (MINO [20]): Dose-Dependent Effect; Kd [23]: 2.28 nM; IC50 (TMD8 [26]): 1.4 nM; Activity [27]: inactive; Activity (MINO [28]): Active
C[C@H]1CN(C(=O)COc2cccc3c2C(=O)N(C2CCC(=O)NC2=O)C3=O)CCN1c1ccc(Nc2cc(-c3ccnc(N4CCn5c(cc6c5CC(C)(C)C6)C4=O)c3CO)cn(C)c2=O)nc1 (some centres undefined)	1.7 nM	97%	96.2%	inactive	inactive	3.1 nM	Active	inactive	inactive	inactive	–
